Experiments:
[1] = target: T1, RNA-directed RNA polymerase (Hepacivirus hominis, UniProt O39930); assay: Inhibitory concentration required to inhibit HCV RNA dependent RNA polymerase Nonstructural protein 5B in the presence of Mg2+ is determined
[2] = target: Human immunodeficiency virus type 1 integrase (Human immunodeficiency virus 1, UniProt Q7ZJM1); assay: Inhibitory concentration required to inhibit HIV-integrase is determined
DNA polymerase I = DNA polymerase I (Escherichia coli, UniProt P00582); assay: Inhibitory concentration required to inhibit Klenow DNA-dependent DNA polymerase
[3] = target: Human immunodeficiency virus type 1 reverse transcriptase (Human immunodeficiency virus 1, UniProt Q72547); assay: Inhibitory concentration required to inhibit HIV-RT is determined
[4] = target: T1, RNA-directed RNA polymerase; assay: Inhibitory concentration required to inhibit HCV RNA dependent RNA polymerase Nonstructural protein 5B in the presence of Mn2+ is determined
Rattus norvegicus [5] = species on record: Rattus norvegicus; assay: Concentration required for irreversible binding to rat liver microsomes in presence of NADPH with GSH; type: functional
Summary of the method: (§1)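 A tritium-labelled inhibitor was incubated with rat liver microsomes in the presence of NADPH for 4 h. Irreversible covalent binding was read as residual radioactivity bound to microsomal protein, expressed as pmol/mg protein.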

Rattus norvegicus [6] = species on record: Rattus norvegicus; assay: Concentration required for irreversible binding to rat liver microsomes in presence of NADPH without GSH; type: functional; summary of the method: as §1

T1 sequence (O39930 whole entry): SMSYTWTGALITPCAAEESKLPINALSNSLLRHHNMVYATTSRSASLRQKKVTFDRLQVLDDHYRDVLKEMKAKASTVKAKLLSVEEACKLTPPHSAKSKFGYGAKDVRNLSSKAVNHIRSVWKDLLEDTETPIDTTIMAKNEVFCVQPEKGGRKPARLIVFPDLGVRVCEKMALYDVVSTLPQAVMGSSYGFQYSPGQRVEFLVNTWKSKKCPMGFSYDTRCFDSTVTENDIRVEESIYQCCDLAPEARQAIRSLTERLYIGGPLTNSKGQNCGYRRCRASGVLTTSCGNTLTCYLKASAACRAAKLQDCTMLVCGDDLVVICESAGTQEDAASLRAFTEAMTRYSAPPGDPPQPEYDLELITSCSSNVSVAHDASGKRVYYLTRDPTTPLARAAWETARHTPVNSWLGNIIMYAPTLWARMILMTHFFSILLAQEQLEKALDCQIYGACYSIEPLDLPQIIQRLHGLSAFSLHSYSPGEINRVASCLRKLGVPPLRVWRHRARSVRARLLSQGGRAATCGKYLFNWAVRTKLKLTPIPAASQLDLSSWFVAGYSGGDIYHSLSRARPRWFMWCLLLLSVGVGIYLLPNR
Sequence of Human immunodeficiency virus type 1 integrase (Q7ZJM1 whole entry): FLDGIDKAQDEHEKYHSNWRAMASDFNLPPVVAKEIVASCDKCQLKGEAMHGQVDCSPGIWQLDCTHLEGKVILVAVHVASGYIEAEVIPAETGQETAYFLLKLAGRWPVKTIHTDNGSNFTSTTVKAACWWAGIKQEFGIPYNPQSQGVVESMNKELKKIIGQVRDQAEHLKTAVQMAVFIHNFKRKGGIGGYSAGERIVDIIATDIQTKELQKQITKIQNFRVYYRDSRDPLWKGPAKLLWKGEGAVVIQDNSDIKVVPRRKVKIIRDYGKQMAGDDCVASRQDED
Sequence of DNA polymerase I (P00582 whole entry): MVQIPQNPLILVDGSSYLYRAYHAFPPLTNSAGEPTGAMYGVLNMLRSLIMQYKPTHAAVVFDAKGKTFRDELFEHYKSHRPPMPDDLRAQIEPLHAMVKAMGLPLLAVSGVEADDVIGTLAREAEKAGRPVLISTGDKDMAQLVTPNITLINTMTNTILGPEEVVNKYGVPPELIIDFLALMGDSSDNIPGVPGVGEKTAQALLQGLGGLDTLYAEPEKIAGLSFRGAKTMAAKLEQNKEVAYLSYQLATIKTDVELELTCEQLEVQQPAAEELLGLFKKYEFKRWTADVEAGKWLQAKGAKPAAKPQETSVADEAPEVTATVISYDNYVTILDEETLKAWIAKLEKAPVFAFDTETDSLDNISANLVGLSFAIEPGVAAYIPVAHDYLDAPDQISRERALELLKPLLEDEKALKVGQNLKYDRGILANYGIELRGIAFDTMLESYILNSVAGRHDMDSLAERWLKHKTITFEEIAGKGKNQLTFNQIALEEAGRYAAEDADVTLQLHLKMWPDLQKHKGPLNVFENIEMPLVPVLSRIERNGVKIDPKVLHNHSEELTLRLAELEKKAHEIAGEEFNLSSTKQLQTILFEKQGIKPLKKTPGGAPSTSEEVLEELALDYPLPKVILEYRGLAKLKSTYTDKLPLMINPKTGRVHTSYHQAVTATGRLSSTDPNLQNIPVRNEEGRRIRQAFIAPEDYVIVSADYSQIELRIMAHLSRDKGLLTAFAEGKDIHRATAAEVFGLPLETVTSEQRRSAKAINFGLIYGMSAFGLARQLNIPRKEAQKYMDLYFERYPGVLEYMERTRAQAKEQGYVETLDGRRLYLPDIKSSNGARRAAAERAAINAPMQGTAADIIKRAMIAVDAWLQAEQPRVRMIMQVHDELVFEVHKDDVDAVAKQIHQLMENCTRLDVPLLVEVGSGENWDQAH

Row | IC50 [2] | IC50 (DNA polymerase I) | IC50 [3] | IC50 [4] | Activity (Rattus norvegicus [5]) | Activity (Rattus norvegicus [6]) | Structure (SMILES) | IC50 [1]
1 | > 50 µM | > 100 µM | > 100 µM | 0.6 µM | – | – | O=C(O)c1nc(-c2cccc(O)c2)nc(O)c1O | 5.8 µM
2 | > 50 µM | > 100 µM | 23 µM | 1.4 µM | – | – | O=C(O)c1nc(-c2ccc(Cl)cc2)[nH]c(=O)c1O | 29 µM
3 | > 50 µM | > 100 µM | > 100 µM | 1 µM | – | – | O=C(O)c1nc(-c2cccc(OCc3ccccc3)c2)[nH]c(=O)c1O | 15 µM
4 | – | – | – | – | > 400 pmol/mg | > 400 pmol/mg | O=C(O)C(=O)/C=C(\O)c1ccccc1 | –
5 | – | – | – | 1 µM | – | – | Cn1c(-c2cccc(O)c2)nc(C(=O)O)c(O)c1=O | 6 µM
6 | > 50 µM | > 100 µM | > 100 µM | 2.3 µM | < 2 pmol/mg | < 2 pmol/mg | O=C(O)c1nc(-c2ccccc2)nc(O)c1O | –

Row | Structure (SMILES) | IC50 [2] | IC50 (DNA polymerase I) | IC50 [3] | IC50 [4] | Activity (Rattus norvegicus [5]) | Activity (Rattus norvegicus [6]) | IC50 [1]
7 | O=c1[nH]c(-c2cccc(O)c2)ncc1O | – | – | – | > 50 µM | – | – | > 50 µM
8 | COc1c(C(=O)O)nc(-c2ccc(Cl)cc2)[nH]c1=O | – | – | – | > 50 µM | – | – | > 50 µM
9 | COc1nc(-c2cccc(O)c2)nc(C(=O)O)c1O | – | – | – | > 50 µM | – | – | > 50 µM
10 | COC(=O)c1nc(-c2ccc(Cl)cc2)[nH]c(=O)c1O | – | – | – | 30 µM | – | – | > 100 µM

— ChEMBL document CHEMBL1138789, “HCV NS5b RNA-dependent RNA polymerase inhibitors: from alpha,gamma-diketoacids to 4,5-dihydroxypyrimidine- or 3-methyl-5-hydroxypyrimidinonecarboxylic acids. Design and synthesis” (J Med Chem, 2004)
